Measured values: article PMC2864154 (Biochemical pharmacology, 2010)
Read-outs that look alike come from different tables or passages of the source.

Assays:
[1] = target: P2Y1 receptor (Mus musculus, UniProt P49650); experiment: Competition binding against [125I]MRS2500 in MIN6 cell membranes
[2] = test system: MIN6 cells; experiment: Insulin secretion assay; assay type: cell-based, mouse; details: for EC50: read-out: EC50 insulin secretion, 1 h, n=3
In short: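 Cells were seeded at 40,000/well and cultured 48 h in DMEM at 37°C, then preincubated 1 h in KRBB with 3.3 mM glucose and 0.3% albumin. Secretion was stimulated 1 h at 37°C in KRBB with 16.7 mM glucose (or a glucose series) ± agonist, with or without P2Y1/P2Y13 antagonists (30 μM) or a P2Y6 antagonist (10 μM). Insulin was measured by ELISA against a mouse insulin standard; n=3.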

[3] = test system: MIN6 cells; experiment: Inositol phosphate; assay type: cell-based, mouse; details: read-out: EC50 accumulation of intracellular IP3; 30 min at 37°C, 20 mM lithium chloride, n=3
In short: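 MIN6 cells were grown to 80% confluence with myo-[3H]-inositol (2 μCi/ml) for 48 h. They were then exposed to P2Y ligand or buffer with 20 mM LiCl for 30 min at 37°C. The reaction was stopped with cold 20 mM formic acid, and supernatants were neutralized with NH4OH. Samples went through AG1-X8 anion exchange, with total IP3 eluted by 1 M ammonium formate/0.1 M formic acid and counted by scintillation; n=3.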

[4] = test system: MIN6 cells; experiment: TNF-α induced apoptosis, HO342/PI nuclei staining, fluorescence microscopy; assay type: cell-based, mouse; details: TNF-α 50 ng/ml; for nuclei/cells double stained with HO342 and PI: agonist 10 μM where present
In short: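 MIN6 cells were grown 48 h on coverslips, then moved to DMEM with 5% FBS. Cells were pretreated 30 min with 10 μM agonist, which stayed present, then given TNF-α 50 ng/ml (16 h per methods; legend gives staining after 24 h); PBS alone was the negative control. Staining used PI 10 μg/ml plus HO342 20 μg/ml for 10 min, viewed by fluorescence microscopy at 365 nm excitation. Condensed or fragmented blue, pink or red nuclei were scored apoptotic.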

[5] = test system: MIN6 cells; experiment: TNF-α induced apoptosis, PI flow cytometry; assay type: cell-based, mouse; details: TNF-α 50 ng/ml, 24 h; for cell death (sub-G1 peak): agonist pretreatment where present
In short: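 Cells were grown in 6-well plates, pretreated with agonist (10 μM, 30 min, kept present), and exposed to TNF-α 50 ng/ml. At 24 h after induction, cells were trypsinized, stained with PI (10 μg/ml) for 30 min, and analyzed by flow cytometry. Cell death was scored as the percentage of cells with sub-G1 DNA content.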

[6] = test system: P2Y2; details: read-out: EC50 PLC activation; P2Y2, transfected astrocytoma cells; cited from earlier work
[7] = test system: P2Y4; details: read-out: EC50 PLC activation; P2Y4, transfected astrocytoma cells; cited from earlier work
[8] = test system: P2Y6; details: read-out: EC50 PLC activation; P2Y6, transfected astrocytoma cells; cited from earlier work
[9] = target: mouse P2Y1 receptor (Mus musculus, UniProt P49650); experiment: Saturation binding of [125I]MRS2500 in MIN6 cell membranes; details: n=3
mouse P2Y1 receptor, sequence (P49650 whole entry): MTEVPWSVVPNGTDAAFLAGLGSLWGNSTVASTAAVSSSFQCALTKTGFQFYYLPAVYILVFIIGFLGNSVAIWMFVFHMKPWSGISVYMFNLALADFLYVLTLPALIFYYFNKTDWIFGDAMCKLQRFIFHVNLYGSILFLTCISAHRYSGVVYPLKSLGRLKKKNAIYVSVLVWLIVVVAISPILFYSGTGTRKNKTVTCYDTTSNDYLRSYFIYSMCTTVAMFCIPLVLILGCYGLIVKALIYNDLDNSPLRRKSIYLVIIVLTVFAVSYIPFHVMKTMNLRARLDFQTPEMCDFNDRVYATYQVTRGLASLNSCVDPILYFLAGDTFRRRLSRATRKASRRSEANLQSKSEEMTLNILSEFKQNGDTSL
In short: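 Membranes came from MIN6 cells at 80% confluence: homogenized, cleared at 100 × g for 5 min, Polytron-homogenized in 50 mM Tris-HCl pH 7.4, and pelleted at 20,000 × g for 20 min at 4°C. They were incubated with 0.2–7.2 nM [125I]MRS2500 in 50 mM Tris, MgCl2, pH 7.4, for 60 min at 4°C. Nonspecific binding used 10 μM unlabelled ligand. Bound ligand was collected on GF/B filters; Bmax was expressed per mg protein (BCA) and KD from saturation/Scatchard analysis; n=3.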

[10] = against [125I]MRS2500, MIN6 cell membranes, mean ± s.e.m. of three experiments

P2Y1 receptor, sequence (P49650 whole entry): as above

With Nc1ncnc2c1ncn2[C@@H]1O[C@H](COP(=O)(O)OP(=O)(O)O)[C@@H](O)[C@H]1O [ADP] the Ki [1, 10] was 335 ± 3.9 nM, the “effect on insulin release” value ([2]; agonist 10 μM, 16.7 mM glucose) was “stimulated insulin release” and the “concentration at which insulin secretion was maximal” value ([2]; concentration response studies, 16.7 mM glucose) was 10 µM.
For CNc1nc(Cl)nc2c1ncn2[C@H]1C[C@H](OP(=O)(O)O)[C@]2(COP(=O)(O)O)C[C@H]12 [MRS2279, 2-chloro-N^6-methyl-(N)-methanocarba-2′-deoxyadenosine-3′,5′-bisphosphate], the Ki [1, 10] was 6.86 ± 0.12 nM.
CNc1ncnc2c1ncn2[C@H]1C[C@H](OP(=O)(O)O)[C@@H](COP(=O)(O)O)O1 [MRS2179, N^6-methyl-2′-deoxyadenosine-3′,5′-bisphosphate] gave a Ki [1] of 49.8 ± 0.23 nM.
For CSc1nc(N)c2ncn(C3CC(O)C4(COP(=O)(O)OP(=O)(O)O)CC34)c2n1 (stereo not drawn) [MRS2365, (N)-methanocarba-2′-deoxy-2-methylthio-adenosine-5′-diphosphate], the EC50 ([2]; 16.7 mM glucose) was 25.8 ± 5.6 nM.
For O=c1ccn([C@@H]2O[C@H](COP(=O)(O)OP(=O)(O)OP(=O)(O)OC[C@@H]3O[C@@H](n4ccc(=O)[nH]c4=O)C(O)[C@@H]3O)[C@H](O)C2O)c(=O)[nH]1 (stereo partly drawn) [Up3U, P^1,P^4-di(uridine 5′-)triphosphate], the “effect on insulin secretion at low glucose” value ([2]; 3.3 mM glucose, data not shown) was “did not show any significant effect”, the “increase in insulin secretion compared with glucose alone” value ([2]; agonist 10 μM, 35 mM glucose) was 2 fold and the EC50 ([2]; 16.7 mM glucose) was 30.7 ± 12.7 nM. The EC50 [3] was 29 ± 7.3 nM, the “cells homogeneously stained only with HO342” value ([4]; agonist 10 μM) was “more than 80%” and the “cytoprotection against TNF-α induced apoptosis (microscopy)” value ([4]; agonist 10 μM pretreatment) was “significant cytoprotection”. The “nuclei/cells double stained with HO342 and PI” value [4] was ~ 10%, the “reduction of cell death compared to TNF-α alone” value ([5]; agonist pretreatment) was “significant reduction in cell death” and the “cell death (sub-G1 peak)” value [5] was 25%. The EC50 [6] was 1310 ± 210 nM, the EC50 [7] was 870 ± 110 nM and the EC50 [8] was 270 ± 70 nM.
In the case of S=C=Nc1cccc(NC(=S)NCCCCNC(=S)Nc2cccc(N=C=S)c2)c1 [MRS2578], the “effect of antagonist on insulin secretion induced by Up3U” value ([2]; antagonist 10 μM, Up3U 10 μM) is reported as “significantly blocked”.
With CNc1nc(I)nc2c1ncn2[C@H]1C[C@H](OP(=O)(O)O)[C@]2(COP(=O)(O)O)C[C@H]12 [MRS2500, 2-iodo-N^6-methyl-(N)-methanocarba-2′-deoxyadenosine-3′,5′-bisphosphate] the Ki [1, 10] was 2.92 ± 0.21 nM.
For CNc1nc(I)nc2c1ncn2[C@H]1C[C@H](OP(=O)(O)O)[C@]2(COP(=O)(O)O)C[C@H]12 [[^125I]MRS2500], the Bmax [9] was 307±22 fmol receptor per mg protein and the Kd ([9]; saturation binding, 60 min at 4° C) was 4.74 ± 0.47 nM.
In the case of TNF-α, the “nuclei/cells double stained with HO342 and PI” value [4] is reported as 30-40% and the “cell death (sub-G1 peak)” value [5] is reported as 54%.
